The record followed here is ChEMBL document CHEMBL4609998 (Bioorg Med Chem, 2020).

Active and inactive are the calls of the source. The calls are words filed in the database; no cut-off is given here.

The subject of experiment [1] is U-87 MG. Nature of the experiment: Antiproliferative activity against human U87 cells assessed as reduction in cell viability at 3 to 300 uM incubated for 5 days by Prestoblue reagent based assay. The format is functional. Particulars: U-87MG ATCC. An outline of the steps:
(§1)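 Library screen: U87 (1 × 10^3/well) and T98 (5 × 10^2/well) cells seeded 48 h ahead, then exposed for 5 d to three concentrations (3, 30 and 300 μM). Viability by PrestoBlue; EC50 derived from the resulting dose-response curves. Means of three independent experiments in triplicate.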

Experiment [2] has as its system U-87 MG. Briefly: Antiproliferative activity against human U87 cells assessed as reduction in cell viability incubated for 5 days by Prestoblue reagent based assay. The format is functional, U-87MG ATCC. The settings on record: 120 h. In outline:
(§2)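 Glioma lines in DMEM/10% FBS/2 mM glutamine: U87 at 1 × 10^3 and T98 at 5 × 10^2 cells/well, incubated 48 h, then treated over 1–30,000 nM for 5 d. PrestoBlue viability; EC50 calculated from dose-response curves. Mean ± SEM, 3 independent experiments in triplicate.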

The test system of experiment [3] is T98. Nature of the experiment: Antiproliferative activity against human T98 cells assessed as reduction in cell viability at 3 to 300 uM incubated for 5 days by Prestoblue reagent based assay. Type of experiment: functional. An outline of the steps: as §1
The subject of experiment [4] is T98. Nature of the experiment: Antiproliferative activity against human T98 cells assessed as reduction in cell viability incubated for 5 days by Prestoblue reagent based assay. Type of experiment: functional. Particulars: T98, 120 h. An outline of the steps:
as §2

The subject of experiment [5] is U-87 MG. Briefly: Antiproliferative activity against human U87 cells assessed as reduction in cell viability at 1 to 30000 nM incubated for 5 days by Prestoblue reagent based assay. Type of experiment: functional. The settings on record: U-87MG ATCC. In outline:
as §2

For experiment [6], the system named is T98. Briefly: Antiproliferative activity against human T98 cells assessed as reduction in cell viability at 1 to 30000 nM incubated for 5 days by Prestoblue reagent based assay. The format is functional. In outline:
as §2

A further experiment is filed under the species Homo sapiens. Nature of the experiment: Antiproliferative activity against human G317 cell spheroid assessed as reduction in cell viability incubated for 8 days. Type of experiment: functional. An outline of the steps: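 G317 patient-derived glioma cells (4 × 10^3) spun into ultra-low attachment round-bottom wells (1000g, 4 °C, 10 min), left 2 days to form spheroids, then exposed to inhibitors at 4 concentrations from 10 nM to 10 μM for 8 days. Imaged on day 10; spheroid area quantified by image analysis. Mean ± SEM of 6 spheroids from two cultures.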

The test system of experiment [7] is U-87 MG. Briefly: Antiproliferative activity against human U87 cells assessed as reduction in cell viability at 1 to 1000 nM incubated for 5 days by Prestoblue reagent based assay. The format is functional. Particulars: U-87MG ATCC. In outline:
(§3)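 U87 (1 × 10^3/well) or T98 (5 × 10^2/well) cells, grown in DMEM with 10% FBS and 2 mM glutamine, plated 48 h before dosing at 1–1,000 nM. Viability read with PrestoBlue at day 5; EC50 values taken from dose-response curves. Mean ± SEM, three independent experiments in triplicate.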

Experiment [8] concerns T98. Nature of the experiment: Antiproliferative activity against human T98 cells assessed as reduction in cell viability at 1 to 1000 nM incubated for 5 days by Prestoblue reagent based assay. Type of experiment: functional. In outline: as §3
The test system of experiment [9] is T98. Nature of the experiment: Synergistic antiproliferative activity against human T98 cells assessed as reduction in cell viability at 10 to 1000 nM in presence of GDC0941 incubated for 5 days by Prestoblue reagent based assay. The format is functional.
The subject of experiment [10] is U-87 MG. Briefly: Synergistic antiproliferative activity against human U87 cells assessed as reduction in cell viability at 10 to 1000 nM in presence of GDC0941 incubated for 5 days by Prestoblue reagent based assay. The format is functional. Particulars: U-87MG ATCC.
The test system of experiment [11] is T98. Nature of the experiment: Synergistic antiproliferative activity against human T98 cells assessed as reduction in cell viability at 100 nM in presence of GDC0941 incubated for 5 days by Prestoblue reagent based assay. The format is functional.

Consider `Nc1nc2cc(-c3nn(C[C@H]4CCCO4)c4ncnc(N)c34)ccc2o1`, for which the inhibition result in the experiment with U-87 MG [1] and in the experiment with T98 [3] was “Active” each time. The concentration for a half-maximal effect (EC50) with U-87 MG [2] and in the experiment with T98 [4] was 100 to 150 nM in each case.
`Nc1ncnc2c1c(-c1cnc3[nH]ccc3c1)nn2CC1CCCC1`: the inhibition entry with U-87 MG [5] and with T98 [6] was “Active” in each case.
`CC(C)n1nc(-c2ccc3oc(N)nc3c2)c2c(N)ncnc21`: the inhibition entry in the experiment listed under Homo sapiens is “Dose-dependent effect”.
`Nc1nc2cc(-c3nn(CC4OCCO4)c4ncnc(N)c34)ccc2o1`: the inhibition entry in the experiment with U-87 MG [1] and in the experiment on T98 [3] was “Active” each time. Moreover, the 50% effective concentration (EC50) in the experiment with U-87 MG [2] and in the experiment on T98 [4] was 100 to 150 nM throughout.
Regarding `CCc1c2c(nc3ccc(O)cc13)-c1cc3c(c(=O)n1C2)COC(=O)[C@]3(O)CC`, the inhibition entry in the experiment filed under Homo sapiens was “Dose-dependent effect”.
With `Nc1nc2cc(-c3nn(CC4CCCC4)c4ncnc(N)c34)ccc2o1`, the inhibition result in the experiment on U-87 MG [1], in the experiment with T98 [3], with U-87 MG [7] and with T98 [8] was “Active” in each case. For the same compound, the result with T98 [9] and with U-87 MG [10] was Active. Besides, the inhibition result in the experiment filed under Homo sapiens is “Dose-dependent effect”.
In the case of `Nc1nc2cc(-c3nn(CC4CCCO4)c4ncnc(N)c34)ccc2o1` (stereo unspecified), the inhibition result in the experiment with U-87 MG [1] and in the experiment on T98 [3] was “Active” each time. In addition, the EC50 with U-87 MG [2] and in the experiment on T98 [4] was 100 to 150 nM in each case.
For `Nc1nc2cc(-c3nn(C[C@@H]4CCCO4)c4ncnc(N)c34)ccc2o1`, the inhibition result in the experiment on U-87 MG [1] and in the experiment on T98 [3] was “Active” in each case. Moreover, the EC50 with U-87 MG [2] and with T98 [4] was 100 to 150 nM in each case.
Turning to `CCOC(Cn1nc(-c2ccc3oc(N)nc3c2)c2c(N)ncnc21)OCC`, the inhibition result with U-87 MG [1], with T98 [3], in the experiment on U-87 MG [7] and in the experiment on T98 [8] was “Active” each time. The concentration giving a half-maximal response (EC50) in the experiment with U-87 MG [2] and with T98 [4] was 100 to 150 nM throughout. Also, the inhibition entry in the experiment filed under Homo sapiens was “Dose-dependent effect”. Besides, the outcome in the experiment with T98 [11] was Active.
On to `CNc1ncc2c(-c3ccc4oc(N)nc4c3)nn(CC3CCCC3)c2n1`, for which the inhibition result in the experiment with U-87 MG [5] and in the experiment with T98 [6] was “Active” in each case.
As for `COC(Cn1nc(-c2ccc3oc(N)nc3c2)c2c(N)ncnc21)OC`, the inhibition entry in the experiment with U-87 MG [1] and in the experiment on T98 [3] was “Active” each time. Further, the EC50 in the experiment with U-87 MG [2] and with T98 [4] was 100 to 150 nM each time.
